High-throughput results: PubChem, Broad Institute
SIRT5 inh = blocks human SIRT5 desuccinylation of peptide; Purified SirT5, succinyl-peptide AMC, trypsin-coupled fluorescence; inhibition, % at 15 µM; hit rate 1.1% among 330,000; in the data active means inhibition above about 15%; inconclusive means no clear call, values can overlap the other calls
Target sequence (Q9NXA8 whole entry, looked up): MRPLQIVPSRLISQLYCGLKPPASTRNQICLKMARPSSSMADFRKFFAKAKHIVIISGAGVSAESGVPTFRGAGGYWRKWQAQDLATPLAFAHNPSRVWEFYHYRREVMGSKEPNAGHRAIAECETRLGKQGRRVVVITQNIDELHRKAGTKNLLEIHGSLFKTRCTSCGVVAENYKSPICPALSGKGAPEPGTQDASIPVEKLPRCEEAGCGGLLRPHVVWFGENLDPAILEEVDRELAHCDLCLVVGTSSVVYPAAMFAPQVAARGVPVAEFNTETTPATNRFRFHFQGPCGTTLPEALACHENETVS
S100A4 inh HTS = blocks human S100A4 binding to myosin IIA peptide; P26447; S100A4/TAMRA-MyoIIA peptide fluorescence polarization; inhibition, % at 10.7 µM; hit rate 0.14% among 360,000;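 active means mean inhibition of at least 70% across replicates, with every replicate also reaching that level; inconclusive means mean inhibition reaches 70% but some replicates fall short; inactive means mean inhibition below 70%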
Target sequence (P26447 whole entry, looked up): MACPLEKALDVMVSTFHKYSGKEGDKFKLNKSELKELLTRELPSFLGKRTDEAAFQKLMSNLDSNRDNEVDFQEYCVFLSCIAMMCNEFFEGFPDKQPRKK
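assay system = human S100A4 monomer with TAMRA-labelled myosin IIA peptide | also added = labelled myosin peptide probe, 5 nM | incubation = 5 min between mix addition and reading | control set = DMSO and TFP controls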
ERAP1 inh = blocks human ERAP1 aminopeptidase activity; Q9NZ08; recombinant ERAP1, Leu-AMC fluorescence, 60 min; inhibition, % at 10.7 µM; hit rate 0.15% among 340,000;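 active means mean replicate inhibition of at least 30%, or all replicates individually reaching that 30% level; inactive means mean below 30% and not every replicate reaching it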;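 further: 0% = neutral control wells and 100% = L-leucinethiol positive control wells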
CAL PDZ FP-1 = inhibitors of human CAL PDZ peptide binding | purified CAL PDZ, TMR-peptide fluorescence polarization, 1 h | hit rate 0.02% among 330,000 | AID 504414 | inhibition, % at 20 µM;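 active means highest replicate inhibition of at least 40%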;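 further: plate controls were DMSO neutral control wells for no effect and unlabeled competitor peptide control wells for full effect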
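Assay system – tagged CAL PDZ protein CerCALP, purified · Timing – 1 h at RT · Compound – single point, 20 µM · Measured by – fluorescence polarization from S- and P-plane intensities, G-factor corrected · Evaluation – inhibition from polarization loss · Probe or stimulus – TMR reporter peptide T*-PRC34 · Buffer or medium – pH 7.4 phosphate-saline buffer, reducing agent, detergent, IgG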
CAL PDZ FP-2 = CAL PDZ (human) peptide binding inhibition; Q9HD26; purified CAL PDZ, TMR-peptide fluorescence polarization, 1 h; inhibition, % at 24.9 µM; hit rate 0.92% among 300,000; AID 602252;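 active means mean inhibition of at least 30% with at least half of replicates also reaching 30%; inconclusive means no clear call, values can overlap the other calls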;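 further: 0% = DMSO neutral control and 100% = excess unlabeled competitor peptide PRC23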
DENV2 CPE = inhibitors of DENV2 cytopathic effect. DENV2-infected cells, cytopathic effect rescue, plate reader. CPE inhibition, % at 9.99 µM. hit rate 1.7% among 350,000. AID 651640; in the data active means CPE inhibition above about 20%, passing the limit was not always enough; inconclusive means no clear call, values can overlap the other calls; tested in BHK-21 cells;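 further: 0% = median of neutral control wells and 100% = median of positive control wells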
* hit, by the source's call; ? = inconclusive; . = not tested or not shown. Rows were chosen to be rich in hits. Some 2.9% of all compounds tested hit in one or more screens of this group.

SMILES	SIRT5 inh	S100A4 inh HTS	ERAP1 inh	CAL PDZ FP-1	CAL PDZ FP-2	DENV2 CPE
O=C(CSc1nnc(-c2c[nH]c3ccccc23)o1)NCC1CCCO1 (stereo unspecified)	-0.4	13.2	0.7	-1.4	44.0*	0.8
Cc1ccc(-c2cnc3c(c2)C(=O)N([C@H](C)CO)C[C@@H](C)[C@@H](CN(C)CC2CCOCC2)O3)cc1	0.0	-7.7	-0.1	.	.	17.8
O=C(NCc1ccccc1)C(c1ccncc1)n1c(=O)c(-c2ccccc2)nc2ccccc21 (stereo unspecified)	-0.4	-2.0	-1.6	.	.	39.7*
C[C@H](CO)N1C[C@H](C)[C@@H](CN(C)C(=O)C2CC2)Oc2ncc(C#Cc3ccccc3)cc2C1=O	1.5	7.4	-3.0	.	.	4.7
CCCCCCn1c(=O)n2n(c1=O)[C@@H]1CN(S(=O)(=O)c3ccc(C)cc3)C[C@]1(O)[C@@H](OC(=O)NCc1ccccc1)C2	20.3*	-1.3	9.1	.	.	-8.2
CC1CCCCC12NC(=O)N(CC(=O)NCc1cccs1)C2=O (stereo unspecified)	.	-7.2	-0.9	.	.	28.9*
COc1ccc(NC(=O)Nc2cccc3c2O[C@@H](CN(C)Cc2ccc(Oc4ccccc4)cc2)[C@@H](C)CN([C@H](C)CO)C3=O)cc1	-0.7	2.1	-0.6	.	.	-2.4
Cc1noc(C)c1NC(=O)Nc1cccc2c1O[C@H](CN(C)Cc1ccc(-c3ccccc3)cc1)[C@@H](C)CN([C@H](C)CO)C2=O	5.3	-25.7	-1.7	.	.	11.0
Cn1cnc(S(=O)(=O)N[C@H]2C=C[C@@H](CC(=O)Nc3ccc(-c4ccccc4)cc3)O[C@H]2CO)c1	2.9	2.6	-0.4	.	.	3.7
COc1ccc(CNc2ccc(-c3ccccc3OC)nn2)cc1	.	.	.	-1.3	55.5*	.
CN(C)C(=O)CN1C(=O)c2cccc3cccc1c23	-4.4	-8.9	2.1	-0.3	-3.0	3.0
COc1cc(/C=C/C(=O)NC(C)C)ccc1OCc1ccccc1	.	.	.	-3.6	-3.7	.
COc1ccc(OC)c(C(C[N+](=O)[O-])c2c(C)cc3ccccn23)c1 (stereo unspecified)	-2.5	-2.2	-3.7	-0.3	47.9*	3.2
COc1cccc(CN2[C@H](CO)[C@@H]3c4ccccc4N(C(=O)C4CC4)C[C@@H]32)c1	-2.8	-4.8	1.9	.	.	1.3
COc1ccccc1N1CCN(S(=O)(=O)CCNC(=O)CCc2ccccc2)CC1	0.6	-3.3	-0.3	.	.	119.5*
COc1cc(OC)cc(C(=O)NNC(=S)NC2CC2)c1	-7.4	4.6	1.3	0.0	57.1*	.
O=C(Cc1ccccc1Cl)Nc1cccc(S(=O)(=O)N2CCOCC2)c1	2.1	-0.5	2.7	-1.0	-0.9	-4.3
C[C@H]1CN([C@@H](C)CO)C(=O)c2cc(-c3ccccc3)cnc2O[C@H]1CN(C)Cc1cccnc1	0.6	-0.6	-6.4	.	.	-5.1
CCc1nc2ccc(C(=O)N(CC)CCN(C)C)cn2c1N(CC)C(=O)NCCc1ccccc1	28.6*	1.4	-3.6	.	.	-10.7
CCS(=O)(=O)N1CCCCN2[C@H](C1)[C@@H](c1ccc(C#Cc3ccccc3OC)cc1)[C@@H]2CO	-0.8	-9.4	1.7	.	.	40.1*
C[C@@H]1CCCCO[C@@H](CN(C)S(=O)(=O)c2ccccc2)[C@@H](C)CN([C@H](C)CO)C(=O)c2cc(NC(=O)Nc3ccccc3)ccc2O1	3.5	7.1	0.9	.	.	65.5*
COc1ccc(NC(=O)N(C)C[C@H]2Oc3ccc(NS(=O)(=O)c4ccc(F)cc4)cc3C(=O)N([C@@H](C)CO)C[C@H]2C)cc1	3.1	2.5	5.1	.	.	2.7
CCC(=O)N1[C@H](CO)[C@H](c2ccccc2)C12CN(C(=O)Nc1ccccc1F)C2	4.9	-15.6	-4.3	.	.	27.1*
CN1C(=O)c2cc(NC(=O)c3cccc(F)c3)ccc2OC[C@H]2O[C@@H](CC(=O)NCC3CC3)CC[C@H]21	-1.2	22.1	-5.0	.	.	20.6*
CN1CCN(C(=O)C2CC(=O)N(c3ccc(Cl)cc3)C2)CC1 (stereo unspecified)	-2.0	1.7	-2.3	-4.2	-0.4	0.6
SMILES	SIRT5 inh	S100A4 inh HTS	ERAP1 inh	CAL PDZ FP-1	CAL PDZ FP-2	DENV2 CPE
COc1ccc(NC(=O)N[C@H]2C=C[C@@H](CC(=O)NC3CCC3)O[C@H]2CO)cc1	10.7	-2.0	-2.3	.	.	6.4
C[C@H](CO)N1C[C@H](C)[C@@H](CN(C)Cc2ccc3c(c2)OCO3)Oc2ccc(N(C)C)cc2C1=O	1.2	6.1	-0.9	.	.	23.0*
O=C(Nc1cccc(-n2cnnn2)c1)c1ccc(OC(F)(F)F)cc1	6.9	-0.9	-0.9	-1.7	98.4*	-0.4
CCO[C@H]1OC(C(=O)O)=C[C@@H](C(C)(C)C)[C@@H]1CCCO	22.8*	-0.4	-4.5	1.3	0.2	15.4
Cc1nc2cc(C(=O)N3CCc4ccccc43)ccc2n1-c1ccc(F)c(F)c1	16.0*	1.8	0.1	-1.1	-8.0	8.3
CCCOC(=O)c1ccc(-c2ccc(C=O)o2)cc1	.	6.5	-3.2	-2.3	-5.6	?
CN(C)S(=O)(=O)c1ccc(Cl)c(NC(=O)CSc2nc3c(cc2C#N)C(=O)CC(C)(C)C3)c1	-0.3	-0.7	1.5	-1.6	-1.8	30.8*
COC(=O)C[C@H]1CC[C@@H]2[C@H](COc3ccc(NC(=O)c4ccc(F)c(F)c4)cc3C(=O)N2C)O1	-4.5	0.5	5.3	.	.	11.1
C/C=C/c1ccc([C@@H]2[C@H](CO)N3C(=O)CN(S(=O)(=O)c4ccccc4)C[C@@H]23)cc1	9.4	-37.6	0.4	.	.	2.9
COc1ccc(S(=O)(=O)N2CCOCC2)cc1NC(=O)COC(=O)c1[nH]c(C)c(C(C)=O)c1C	17.1*	0.6	-2.9	-1.4	-0.5	-5.0
CC(=NNC(=O)c1cccc(S(=O)(=O)N2CCCC2)c1)c1ccccc1	8.4	-1.9	-7.6	-1.5	0.5	6.2
CCOc1ccccc1NC(=O)C(OC(=O)c1ccc(NC(=O)CC#N)cc1)c1ccccc1 (stereo unspecified)	-15.4	39.1	-1.4	-3.5	-2.1	11.9
O=S(=O)(c1ccccc1)N1CCN(CCc2ccccc2)CC1	.	-3.7	-0.2	-4.8	69.0*	-1.0
Cn1c(=S)[nH]c2scc(-c3cccs3)c2c1=O	2.7	-0.7	1.7	-0.8	65.8*	12.0
